Screening data: PubChem, Broad Institute
Only some compounds are listed: those with a hit (about 2.1% of all), similar ones and a draw of the others.
DENV2 CPE rescue – inhibitors of DENV2 cytopathic effect | DENV2-infected cells, cytopathic effect rescue, plate reader | CPE inhibition, % at 9.99 µM | hit rate 1.7% among 350,000; in the data active = CPE inhibition above about 20%, passing the limit was not always enough; inconclusive = no clear call, values can overlap the other calls; tested in BHK-21 cells
C2C12 statin – suppressors of simvastatin-induced myotoxicity in C2C12 myotubes; ATP luminescence, 48 h; scaled: DMSO 0, geranylgeraniol control 100; rescue of ATP level, % at 7.49 µM; hit rate 0.78% among 330,000;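 active = mean ATP rescue above about 67%, or every replicate alone reaching that limit, limit read from the data, passing the limit was not always enough; inconclusive = no clear call, values can overlap the other calls; inactive = mean under the limit and some replicate under it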;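 note: myotubes were challenged with 10 µM simvastatin during compound exposure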
Cneo AK release – Cryptococcus neoformans lysis via adenylate kinase release | C. neoformans lysis, adenylate kinase release luminescence, 4 h; normalised: neutral wells 0, clomiphene wells 100 | lysis activity, % at 15 µM | hit rate 0.2% among 360,000 | AID 651654;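 active = mean lysis activity across replicates of at least 80%, whatever share of replicates individually reach that level; inactive = mean lysis activity below 80%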
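Schedule: static 4 h at 37 °C with compound, 1 h detection; system: C. neoformans cells; benchmarks: Clomiphene as positive control; buffer or medium: fresh YPD medium; measure: luminescence rise reflecting yeast cell lysis; measured by: luminescent adenylate kinase detection reagent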
XiGFP reactiv – reactivates the inactive X chromosome in mouse fibroblasts. XiGFP mouse fibroblasts, % GFP-positive cells imaging, 3 d; cells co-treated with 5-aza-dC sensitizer; scaled so ellipticine positive control = 100%. activation, % at 7.58 µM. hit rate 0.055% among 360,000. AID 743238;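 active = mean normalized replicate activation at least 10% and every replicate at or above 10%; inconclusive = only one of the two criteria met; inactive = mean below 10% and not all replicates reach 10%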
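material = 68-5-11 XiGFP fibroblast line | medium = DMEM plus 5-aza-dC sensitizer | schedule = 3 days compound exposure | benchmarks = positive control ellipticine, 6 µM final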
Large screens that a line does not name were inactive; ! = not active in a repeat.

N#C[C@H]1[C@H](c2ccccc2-c2cccc(F)c2)[C@@H](CO)N1C(=O)NC1CCCC1	none (no result: C2C12 statin, Cneo AK release)
Cc1sc2cc3c(c(C(=O)c4ccccc4)[n+]2c1C)-c1cccc2cccc-3c12	DENV2 CPE rescue 36 (no result: C2C12 statin, Cneo AK release)
O=C([C@@H]1[C@@H](CO)[C@@H]2Cn3c(cccc3=O)[C@@H]2N1C(=O)CC1CC1)N1CCCCC1	none
N#C[C@@H]1[C@H](c2ccccc2-c2ccc(F)cc2)[C@H](CO)N1c1ncc(-c2ccccc2)s1	none (no result: C2C12 statin, Cneo AK release)
Cc1cccc(S(=O)(=O)N2CCCCN3[C@H](CO)[C@H](c4ccc(-c5cccnc5)cc4)[C@@H]3C2)c1	DENV2 CPE rescue 47 (no result: C2C12 statin)
C/C=C/c1ccc([C@@H]2[C@H](CO)N(Cc3ccccn3)[C@H]2CNC(C)=O)cc1	none
O=C(Cc1ccccc1)N1CC[C@H]2[C@H](CO)Nc3ccc(C#Cc4cccc(F)c4)cc3[C@H]21	none (no result: C2C12 statin, Cneo AK release)
COc1ccc2c3c(n(C)c2c1)[C@@H](CO)N(CC1CCOCC1)CC31CCN(C(=O)Nc2ccccc2)CC1	none (no result: C2C12 statin, Cneo AK release)
O=C(C1CCCCC1)N1CC2(C1)[C@@H](c1ccccc1)[C@H](CO)N2C(=O)c1cccnc1	none (no result: C2C12 statin, Cneo AK release)
O=C(c1cccnc1)N1CC2(C1)[C@@H](c1ccccc1)[C@@H](CO)N2CC1CC1	DENV2 CPE rescue 20.3 (no result: C2C12 statin, Cneo AK release)
N#Cc1ccc(-c2ccc([C@@H]3[C@H](CO)N4CCCCN(S(=O)(=O)c5ccccc5)C[C@@H]34)cc2)cc1	DENV2 CPE rescue 23 (no result: C2C12 statin)
COc1ccc(-n2nnnc2C2(C)CCC(=O)N2Cc2ccccc2)cc1 (stereo not given)	DENV2 CPE rescue 63 (no result: C2C12 statin, Cneo AK release)
COc1ccc2c3c(n(C)c2c1)[C@H](CO)N(Cc1cccnc1)CC31CN(C(=O)NC(C)C)C1	none (no result: C2C12 statin, Cneo AK release)
CCC(=O)N[C@@H]1C=C[C@H](CC(=O)NCc2ccccc2OC)O[C@@H]1CO	none
C[C@@H]1CN([C@@H](C)CO)C(=O)c2cc(-c3ccncc3)cnc2O[C@@H]1CN(C)C(=O)Cc1cccnc1	none
CCOC(=O)Nc1ccc(N2CCOCC2)c(S(=O)(=O)N2CCOCC2)c1	DENV2 CPE rescue 26
Cc1ccccc1N1C(=O)Cc2ccccc2C1=O	none
COc1ccc(S(=O)(=O)Nc2ccc3c(c2)CC(=O)N([C@@H](C)CO)C[C@@H](C)[C@H](CN(C)Cc2ccc(C(F)(F)F)cc2)O3)cc1	C2C12 statin 75.6
O=C(Nc1ccncc1)Nc1ccc(Cl)cc1Cl	DENV2 CPE rescue 71
COc1ccc2c3c(n(C)c2c1)[C@@H](CO)N(Cc1ccccc1)CC31CCN(C(=O)c2ccccc2F)CC1	none (no result: C2C12 statin, Cneo AK release)
C[C@H]1CCCCO[C@@H](CN(C)Cc2ccncc2)[C@@H](C)CN([C@@H](C)CO)C(=O)c2cc(NC(=O)Nc3ccccc3)ccc2O1	Cneo AK release 99.5 (no result: C2C12 statin)
COc1cccc(NC(=O)N(C)C[C@@H]2Oc3ncc(C#Cc4ccc(F)cc4)cc3C(=O)N([C@@H](C)CO)C[C@H]2C)c1	C2C12 statin 72
Cc1ccccc1S(=O)(=O)N1CC[C@@H]2[C@H]1c1cc(Br)ccc1N(C)[C@H]2CO	DENV2 CPE rescue 66
C[C@@H]1CCCCO[C@@H](CN(C)Cc2ccccc2)[C@@H](C)CN([C@@H](C)CO)C(=O)c2cc(NC(=O)C3CCCCC3)ccc2O1	DENV2 CPE rescue 27 (no result: C2C12 statin)
C[C@@H]1CCCCO[C@H](CN(C)S(=O)(=O)c2ccccc2)[C@H](C)CN([C@H](C)CO)C(=O)c2cc(NC(=O)Nc3cccc4ccccc34)ccc2O1	none (no result: C2C12 statin)
C[C@@H]1CN([C@@H](C)CO)S(=O)(=O)c2ccc(C#CC(C)(C)O)cc2O[C@@H]1CN(C)C(=O)C1CCCCC1	DENV2 CPE rescue 21.5
COc1ccc(C#Cc2ccc3c(c2)[C@H]2[C@H](CCN2S(=O)(=O)c2ccccc2C)[C@H](CO)N3C)cc1	none
CCOC(=O)C1CCN(c2c(C(=O)c3ccccc3)cnc3ccc(Cl)cc23)CC1	DENV2 CPE rescue 34
CCCN1C[C@H](C)[C@H](OC)CN(C)C(=O)c2cc(NC(=O)c3ccc(F)cc3)ccc2OC[C@@H]1C	none
CC(C)NC(=O)N[C@@H]1CC[C@H](CCNS(=O)(=O)Cc2ccccc2)O[C@@H]1CO	none
CN1CCN(C(=O)C[C@H]2CC[C@H]3[C@@H](COC[C@H](O)CN3C(=O)C3CCCC3)O2)CC1	none
Cc1ccc(S(=O)(=O)Nc2ccc3c(c2)C(=O)N([C@H](C)CO)C[C@@H](C)[C@@H](CN(C)C)O3)cc1	none
CC(C)CC#Cc1cnc2c(c1)C(=O)N([C@@H](C)CO)C[C@@H](C)[C@H](CN(C)C(=O)c1ccc3c(c1)OCO3)O2	C2C12 statin 78
O=C(c1cccnc1)N1CC2(C1)[C@H](c1ccccc1)[C@H](CO)N2C(=O)C1CCC1	DENV2 CPE rescue 44.3 (no result: C2C12 statin, Cneo AK release)
CN(C)CC(=O)N[C@@H]1CC[C@@H](CCNC(=O)C2CC2)O[C@H]1CO	none (no result: C2C12 statin, Cneo AK release)
CC(C)NC(=O)Nc1cccc2c1O[C@H](CN(C)C)[C@H](C)CN([C@@H](C)CO)C2=O	DENV2 CPE rescue inconclusive, Cneo AK release 92.5
COc1ccc(NC(=O)N(C)C[C@@H]2Oc3ncc(C#CC(C)C)cc3C(=O)N([C@@H](C)CO)C[C@@H]2C)cc1	DENV2 CPE rescue 53
Cc1cc(C)n(-c2cccc(Cl)c2)c(=O)c1C#N	C2C12 statin 118 (no result: DENV2 CPE rescue, XiGFP reactiv)
COCC(=O)N(C)C[C@H]1Oc2ncc(-c3cccc(OC)c3)cc2C(=O)N([C@@H](C)CO)C[C@@H]1C	none
Cc1noc(C)c1NC(=O)NCC[C@H]1CC[C@@H](NC(=O)Cc2cccnc2)[C@H](CO)O1	none
NC(=O)c1ccsc1NC(=O)COC(=O)[C@@H]1CCCN1C(=O)c1cccs1	DENV2 CPE rescue 122 (no result: C2C12 statin, Cneo AK release)
COc1ccc(-c2ccc([C@H]3[C@@H](CO)N4CCCCN(S(=O)(=O)c5cccs5)C[C@@H]34)cc2)cc1	DENV2 CPE rescue 22 (no result: C2C12 statin)
COc1cccc(C(=O)Nc2nc3c(c(=O)[nH]2)CCCC3)c1	C2C12 statin 96 (no result: DENV2 CPE rescue, XiGFP reactiv)
OC[C@@H]1CC[C@@H]2O[C@H](CCc3ccc(-c4ccc(F)cc4)cc3)[C@@H](n3cc(C4CC4)nn3)C[C@@H]2O1	none (no result: C2C12 statin, Cneo AK release, XiGFP reactiv)
COC1(OC)N=C(N)C2(C#N)C(c3ccc(F)cc3)C12C#N (stereo not given)	none (no result: DENV2 CPE rescue, XiGFP reactiv)
O=S(=O)(c1cccs1)N1CCCCN2[C@@H](CO)[C@H](c3ccc(C4=CCCC4)cc3)[C@@H]2C1	none
CCCN1C[C@H](C)[C@@H](OC)CN(C)C(=O)c2ccc(NC(=O)Nc3c(C)noc3C)cc2OC[C@H]1C	DENV2 CPE rescue 20.9
C[C@H](O)C#Cc1cnc2c(c1)C(=O)N([C@@H](C)CO)C[C@@H](C)[C@@H](CN(C)C(=O)Cc1ccncc1)O2	Cneo AK release 115 (no result: DENV2 CPE rescue)
Cc1noc(C)c1NC(=O)Nc1ccc2c(c1)CC(=O)N([C@@H](C)CO)C[C@H](C)[C@@H](CN(C)Cc1ccc(-c3ccccc3)cc1)O2	none (no result: Cneo AK release)
